Measurements taken from ChEMBL document CHEMBL1134537, “Potent dibasic GPIIb/IIIa antagonists with reduced prolongation of bleeding time: synthesis and pharmacological evaluation of 2-oxopiperazine derivatives” (J Med Chem, 2001).

Key:
Format in all cases: functional
Cavia porcellus [1] = species on record: Cavia porcellus; experiment: In vitro inhibition of ADP induced aggregation in guinea pig platelets
Procedure, shortened: (§1)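 Guinea pig blood was taken by aortic puncture under pentobarbital into 3.15% citrate (1:10). PRP was adjusted to 4 × 10^5 platelets/μL and prewarmed 2 min at 37 °C with compound, stirred. Aggregation was induced with ADP (0.8–1 μM) and read as the change in light transmittance. IC50 with 95% CI.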

Cavia porcellus [2] = species on record: Cavia porcellus; experiment: Ex vivo inhibition of ADP induced aggregation in guinea pig platelets
Procedure, shortened: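 Male guinea pigs (250–400 g) were given a continuous iv infusion in 0.9% saline, with vehicle for controls. At 90 min, citrated blood was drawn from the abdominal aorta under anesthesia and PRP was prepared. Aggregation was induced with submaximal ADP and read by light transmittance. ID50 in μg/kg/min with 95% CI, n = 2–5.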

Cavia porcellus [3] = experiment: Effect on bleeding time when a dose of 4.0 ug/kg/min was administered to guinea pig
Procedure, shortened: (§2)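 Male guinea pigs (250–400 g) received continuous iv infusion of compound in 0.9% saline, with vehicle for controls. Template BT was taken 90 min after infusion start under pentobarbital (25 mg/kg ip), with hind limb shaved the day before and a pressure cuff proximal to the site. Each animal's value is the mean of two cuts; mean ± SE, n = 3. The cut-off is 900 s.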

[4] = Dose ratio for dose causing prolongation of bleeding time to 3 times the basel value vs ID50 value of ex-vivo ADP-induced platelet aggregation.
Procedure, shortened: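 Template bleeding time and ex vivo ADP aggregation measured in male guinea pigs 90 min after starting continuous iv infusion in 0.9% saline. BT(×3) is the dose prolonging BT to 3 times basal. The ratio is BT(×3) dose divided by the ex vivo ID50 dose.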

Cavia porcellus [5] = experiment: Effect on bleeding time when a dose of 4 ug/kg/min was administered to guinea pig; procedure, shortened: as §2
Cavia porcellus [6] = experiment: Effect on bleeding time when a dose of 3.0 ug/kg/min was administered to guinea pig; procedure, shortened: as §2
Cavia porcellus [7] = experiment: Effect on bleeding time when a dose of 6.0 ug/kg/min was administered to guinea pig; procedure, shortened: as §2
Cavia porcellus [8] = experiment: Effect on bleeding time when a dose of 0.2 ug/kg/min was administered to guinea pig; procedure, shortened: as §2
Cavia porcellus [9] = experiment: Effect on bleeding time when a dose of 5.0 ug/kg/min was administered to guinea pig; procedure, shortened: as §2
Cavia porcellus [10] = species on record: Cavia porcellus; experiment: In vitro effect on ADP induced platelet aggregation in guinea pig platelet rich plasma; procedure, shortened: as §1
[11] = In vitro effect on ADP induced platelet aggregation in monkey platelet rich plasma; settings: Cercopithecidae
Procedure, shortened: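 Monkey blood was drawn into 3.8% citrate (1:10). PRP at 3 × 10^5 platelets/μL was warmed 2 min at 37 °C with compound under stirring. Aggregation was triggered by ADP (30–40 μM) and measured by light transmittance. IC50 with 95% CI, n = 4.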

Homo sapiens [12] = species on record: Homo sapiens; experiment: In vitro effect on ADP induced platelet aggregation in human platelet rich plasma
Procedure, shortened: (§3)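 Human blood was collected into 3.8% citrate (1:10). PRP was adjusted to 3 × 10^5 platelets/μL and preincubated 2 min at 37 °C with compound, stirred at 1000 rpm. ADP (1–10 μM) was then added and light-transmittance aggregometry recorded. IC50 with 95% CI, n = 4.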

Homo sapiens [13] = species on record: Homo sapiens; experiment: In vitro effect on PAF induced human platelet aggregation
Procedure, shortened: (§4)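 Human citrated (3.8%) PRP adjusted to 3 × 10^5 platelets/μL was stirred and prewarmed 2 min at 37 °C with compound. Submaximal agonist was added (PAF, TRAP or collagen) and aggregation recorded as the change in light transmittance.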

Homo sapiens [14] = species on record: Homo sapiens; experiment: In vitro effect on TRAP induced human platelet aggregation; procedure, shortened: as §4
Homo sapiens [15] = species on record: Homo sapiens; experiment: In vitro effect on ADP induced human platelet aggregation; procedure, shortened: as §3
Homo sapiens [16] = species on record: Homo sapiens; experiment: In vitro effect on collagen induced human platelet aggregation; procedure, shortened: as §4
Cavia porcellus [17] = experiment: Effect on bleeding time when a dose of 2 ug/kg/min was administered to guinea pig; procedure, shortened: as §2
Cavia porcellus [18] = experiment: Effect on bleeding time when a dose of 2.5 ug/kg/min was administered to guinea pig; procedure, shortened: as §2
Cavia porcellus [19] = experiment: Effect on bleeding time when a dose of 10 ug/kg/min was administered to guinea pig; procedure, shortened: as §2
Cavia porcellus [20] = experiment: Effect on bleeding time when a dose of 2.2 ug/kg/min was administered to guinea pig; procedure, shortened: as §2
Cavia porcellus [21] = experiment: Effect on bleeding time when a dose of 8.0 ug/kg/min was administered to guinea pig; procedure, shortened: as §2
Cavia porcellus [22] = experiment: Effect on bleeding time when a dose of 9.0 ug/kg/min was administered to guinea pig; procedure, shortened: as §2
Cavia porcellus [23] = experiment: Effect on bleeding time when a dose of 6.5 ug/kg/min was administered to guinea pig; procedure, shortened: as §2
Cavia porcellus [24] = experiment: Effect on bleeding time when a dose of 5 ug/kg/min was administered to guinea pig; procedure, shortened: as §2
Cavia porcellus [25] = experiment: Effect on bleeding time when a dose of 0.9 ug/kg/min was administered to guinea pig; procedure, shortened: as §2
Cavia porcellus [26] = experiment: Effect on bleeding time when a dose of 1.4 ug/kg/min was administered to guinea pig; procedure, shortened: as §2

Row | Structure (SMILES) | IC50 (Cavia porcellus [1]) | ID50 (Cavia porcellus [2]) | Dissociation ratio [4] | further results
1 | N=C(N)Cc1ccc(C(=O)NCCC[C@H]2C(=O)N(CC(=O)O)CCN2C(=O)CNC(=O)c2ccc(C(=N)N)cc2)cc1 | 67 nM | 0.41 µg/min/kg | 10 | BT (Cavia porcellus [3]): 620
2 | N=C(N)Cc1ccc(C(=O)NC[C@H]2C(=O)N(CC(=O)O)CCN2C(=O)CNC(=O)c2ccc(C(=N)N)cc2)cc1 | 57 nM | 0.42 µg/min/kg | <10 | BT (Cavia porcellus [5]): 760
3 | N=C(N)c1ccc(C(=O)NCC(=O)N2CCN(CC(=O)O)C(=O)[C@@H]2CCCNC(=O)c2ccc(CCN)cc2)cc1 | 81 nM | 0.56 µg/min/kg | 11 | BT (Cavia porcellus [6]): 270; BT (Cavia porcellus [7]): 860
4 | COc1ccc(C[C@H](NC(=O)c2ccc(C(=N)N)cc2)C(=O)N2CCN(CC(=O)O)C(=O)[C@@H]2CCCCNC(=O)c2ccc(C(=N)N)cc2)cc1 | 12 nM | 0.041 µg/min/kg | <5 | BT (Cavia porcellus [8]): >900
5 | COc1ccc(C[C@H](NC(=O)c2ccc(C(=N)N)cc2)C(=O)N2CCN(CC(=O)O)C(=O)[C@@H]2CCCNC(=O)c2ccc(C(=N)N)cc2)cc1 | 23 nM | 0.021 µg/min/kg | 10 | –
6 | N=C(N)c1ccc(C(=O)NCC(=O)N2CCN(CC(=O)O)C(=O)[C@@H]2CNC(=O)c2ccc(C(=N)N)cc2)cc1 | 120 nM | 0.72 µg/min/kg | <6 | BT (Cavia porcellus [3]): >900
7 | N=C(N)c1ccc(C(=O)NCCCC[C@H]2C(=O)N(CC(=O)O)CCN2C(=O)CNC(=O)c2ccc(C(=N)N)cc2)cc1 | 150 nM | 0.79 µg/min/kg | 6 | BT (Cavia porcellus [9]): 620
8 | COC(=O)C[C@H]1C(=O)N(CC(=O)O)CCN1C(=O)CNC(=O)c1ccc(C(=N)N)cc1 | – | – | – | IC50 (Cavia porcellus [10]): 43 nM; IC50 [11]: 46 nM; IC50 (Homo sapiens [12]): 31 nM; IC50 (Homo sapiens [13]): 29 nM; IC50 (Homo sapiens [14]): 32 nM; IC50 (Homo sapiens [15]): 31 nM; IC50 (Homo sapiens [16]): 31 nM
9 | N=C(N)Nc1ccc(C(=O)NCC[C@H]2C(=O)N(CC(=O)O)CCN2C(=O)CNC(=O)c2ccc(C(=N)N)cc2)cc1 | 37 nM | 0.12 µg/min/kg | 21 | BT (Cavia porcellus [17]): 410; BT (Cavia porcellus [18]): 820
10 | N=C(N)c1ccc(C(=O)NCC(=O)N2CCN(CC(=O)O)C(=O)[C@@H]2CCCNC(=O)CCCCCN)cc1 | 160 nM | 0.86 µg/min/kg | <12 | BT (Cavia porcellus [19]): 780
11 | N=C(N)c1ccc(C(=O)NCCC[C@H]2C(=O)N(CC(=O)O)CCN2C(=O)CNC(=O)c2ccc(C(=N)N)cc2)cc1 | 37 nM | 0.19 µg/min/kg | 12 | BT (Cavia porcellus [20]): 660
12 | N=C(N)Nc1ccc(C(=O)NCC(=O)N2CCN(CC(=O)O)C(=O)[C@@H]2CNC(=O)c2ccc(NC(=N)N)cc2)cc1 | 140 nM | 1 µg/min/kg | <10 | BT (Cavia porcellus [19]): 720
13 | N=C(N)c1ccc(C(=O)NCC[C@H]2C(=O)N(CC(=O)O)CCN2C(=O)CNC(=O)c2ccc(C(=N)N)cc2)cc1 | 190 nM | 0.91 µg/min/kg | <9 | BT (Cavia porcellus [21]): 800
14 | N=C(N)Nc1ccc(C(=O)NCC[C@H]2C(=O)N(CC(=O)O)CCN2C(=O)CNC(=O)c2ccc(NC(=N)N)cc2)cc1 | 97 nM | 0.88 µg/min/kg | <10 | BT (Cavia porcellus [22]): 800
15 | N=C(N)Nc1ccc(C(=O)NC[C@H]2C(=O)N(CC(=O)O)CCN2C(=O)CNC(=O)c2ccc(C(=N)N)cc2)cc1 | 85 nM | 0.66 µg/min/kg | 10 | BT (Cavia porcellus [23]): 660
16 | N=C(N)NCCCC(=O)NCCC[C@H]1C(=O)N(CC(=O)O)CCN1C(=O)CNC(=O)c1ccc(C(=N)N)cc1 | 88 nM | 0.47 µg/min/kg | 21 | BT (Cavia porcellus [19]): 620
17 | N=C(N)c1ccc(C(=O)NCC(=O)N2CCN(CC(=O)O)C(=O)[C@@H]2CCCNC(=O)CCCCN)cc1 | 210 nM | 0.94 µg/min/kg | >5 | BT (Cavia porcellus [24]): 490
18 | N=C(N)Nc1ccc(C(=O)NCCC[C@H]2C(=O)N(CC(=O)O)CCN2C(=O)CNC(=O)c2ccc(C(=N)N)cc2)cc1 | 19 nM | 0.087 µg/min/kg | 16 | BT (Cavia porcellus [25]): 490; BT (Cavia porcellus [26]): >900
19 | N=C(N)Nc1ccc(C(=O)NCCC[C@H]2C(=O)N(CC(=O)O)CCN2C(=O)CNC(=O)c2ccc(NC(=N)N)cc2)cc1 | 51 nM | 0.18 µg/min/kg | >33 | IC50 (Cavia porcellus [10]): 51 nM; IC50 [11]: 79 nM; IC50 (Homo sapiens [12]): 31 nM; BT (Cavia porcellus [7]): 510; IC50 (Homo sapiens [13]): 30 nM; IC50 (Homo sapiens [14]): 91 nM; IC50 (Homo sapiens [15]): 31 nM; IC50 (Homo sapiens [16]): 59 nM
